From ChEMBL document CHEMBL4680189, “Immunosuppressive properties of amino acid and peptide derivatives of mycophenolic acid” (Eur J Med Chem, 2020)
The source made the active and inactive calls. The rule behind the calls is not given here. Where a SMILES comes first, the peptide text is derived from it. [ ]: non-standard residue; d: D form. The star is where a group is joined. Mycophenolyl = COc1c(C)c2c(c(O)c1C/C=C(\C)CCC(=O)*)C(=O)OC2; Arg(NO2) = N=C(NCCC[C@H](N)C(=O)O)N[N+](=O)[O-]; βAla = NCCC(=O)O

Tests used:
[1] = Selectivity index, ratio of IC50 for cytotoxicity against human PBMC by MTT assay to EC50 for antiproliferative activity against human PBMC by VPD450 staining based flow cytometry
Procedure, shortened: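 Ratio of the MTT cytotoxicity IC50 (72 h, stimulated PBMC) to the VPD450 antiproliferative EC50 (72 h, stimulated PBMC), both from fitted concentration-response curves.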

[2] = Immunosuppression-mediated antiproliferative activity against anti-CD3/anti-CD28-stimulated human PBMC cells assessed as inhibition of cell growth incubated for 72 hrs by VPD450 staining based flow cytometry; type: functional
Procedure, shortened: (§1)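 Cells stained with VPD450 (2 μL of 1 mM dye per 10-30×10^6 cells in 1 mL PBS, 15 min, 37 °C), washed. PBMC: 50×10^3 cells/well with anti-CD3/anti-CD28, serial compound dilutions, 72 h. Jurkat: 50×10^3 cells/well, 48 h. 37 °C, 5% CO2, triplicate. Dye dilution by flow cytometry; EC50 from curve fit.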

[3] = system: Jurkat; assay: Immunosuppression-mediated cytotoxicity against human Jurkat T cells assessed as reduction in cell viability incubated for 48 hrs by MTT assay; type: cell-based
Procedure, shortened: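 Jurkat cells in RPMI-1640 with 10% FBS and P/S, 50×10^3 cells/well, exposed in triplicate to serial dilutions from 1 mg/mL (DMSO/medium) for 48 h at 37 °C, 5% CO2. MTT (5 mg/ml) then added for 3 h. Formazan dissolved in 0.4 N HCl–isopropanol, absorbance read at 570 nm. IC50 from curve fitting; viability at 1 mg/mL used where IC50 could not be reached.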

[4] = system: Jurkat; assay: Immunosuppression-mediated antiproliferative activity against human Jurkat T cells assessed as inhibition of cell growth incubated for 48 hrs by VPD450 staining based flow cytometry; type: functional; procedure, shortened: as §1
[5] = Immunosuppression-mediated cytotoxicity against anti-CD3/anti-CD28-stimulated human PBMC cells assessed as reduction in cell viability incubated for 72 hrs by MTT assay; type: cell-based
Procedure, shortened: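 PBMC from buffy coats of healthy donors, isolated on a Ficoll gradient with erythrocyte lysis. Plated at 50×10^3 cells/well with anti-CD3/anti-CD28, serial compound dilutions, in triplicate. Incubated 72 h, 37 °C, 5% CO2. MTT added for 3 h, formazan dissolved in acidified isopropanol (0.4 N HCl), A570 read. Three donors averaged; IC50 from curve fit.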

[6] = system: PBMC; assay: Immunosuppression-mediated antiproliferative activity against anti-CD3/anti-CD28-stimulated human PBMC cells assessed as inhibition of cell growth incubated for 72 hrs in presence of GMP by VPD450 staining based flow cytometry; type: functional
Procedure, shortened: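 VPD450-stained PBMC, 50×10^3 cells/well, anti-CD3/anti-CD28 stimulation, serial compound dilutions plus GMP at 50 μM in the well. Incubated 72 h at 37 °C, 5% CO2, in triplicate. Proliferation read by flow cytometry as dye dilution and expressed relative to controls.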

[7] = Selectivity index, ratio of IC50 for cytotoxicity against human Jurkat T cells by MTT assay to EC50 for antiproliferative activity against human Jurkat T cells by VPD450 staining based flow cytometry
Procedure, shortened: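 Jurkat IC50 from the 48 h MTT assay (50×10^3 cells/well, triplicate) divided by Jurkat EC50. […] Cells treated 48 h with serial dilutions, then dye dilution read by flow cytometry and fitted.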

[8] = system: Jurkat; assay: Immunosuppression-mediated cytotoxicity against human Jurkat T cells assessed as reduction in cell viability at 1 mg/ml incubated for 48 hrs by MTT assay relative to control; type: cell-based
Procedure, shortened: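 Jurkat cells (RPMI-1640, 10% FBS) plated at 50×10^3 cells/well and exposed to 1 mg/mL compound (1 mg in 20 μL DMSO, made up to 1 mL with medium). 48 h at 37 °C, 5% CO2, in triplicate. MTT (5 mg/mL stock) for 3 h, acidified isopropanol, A570. Viability calculated at that concentration.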

[9] = system: Jurkat; assay: Immunosuppression-mediated antiproliferative activity against human Jurkat T cells assessed as inhibition of cell growth at 1 mg/ml incubated for 48 hrs by VPD450 staining based flow cytometry relative to control; type: functional; parameters: scale not given: the % may be the effect or the level left
Procedure, shortened: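 Jurkat cells stained with VPD450 (2 μL of 1 mM dye per 10-30×10^6 cells, 15 min, 37 °C) and plated at 50×10^3 cells/well. Compound added at the top concentration, 1 mg/mL (1 mg dissolved in 20 μL DMSO, made up to 1 mL with medium). 48 h at 37 °C, 5% CO2, in triplicate. Read by flow cytometry; […].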

Structure (SMILES) | Ratio IC50/EC50 [1] | EC50 [2] [µM] | IC50 [3] [µM] | EC50 [4] [µM] | IC50 [5] [µM] | Activity [6] | Ratio IC50/EC50 [7] | Activity [8] [%] | Activity [9] [%]
CC[C@H](C)[C@H](NC(=O)CC/C(C)=C/Cc1c(O)c2c(c(C)c1OC)COC2=O)C(=O)O | 2.3 | 9 | 73.7 | 2.3 | 20.9 | inactive | 33 |  | 
COC(=O)C(NC(=O)CC/C(C)=C/Cc1c(O)c2c(c(C)c1OC)COC2=O)C(=O)OC | 0.3 | 11 | 101 | 65 | 3.5 | inactive | 1.6 |  | 
COc1c(C)c2c(c(O)c1C/C=C(\C)CCC(=O)N[C@H](C(=O)O)[C@@H](C)O)C(=O)OC2 | 0.7 | 119 | 43 | 83 | 82 | inactive | 0.5 |  | 
COc1c(C)c2c(c(O)c1C/C=C(\C)CCC(=O)N[C@H](CCCNC(=N)N[N+](=O)[O-])C(=O)O)C(=O)OC2 | 0.7 | 588 |  | 1040 | 422 | inactive |  | 75.14 | 
COC(=O)[C@H](CCCNC(=N)N[N+](=O)[O-])NC(=O)CC/C(C)=C/Cc1c(O)c2c(c(C)c1OC)COC2=O | 0.2 | 77 | 347 | 22.3 | 14 | inactive | 16 |  | 
COC(=O)C[C@H](NC(=O)CC/C(C)=C/Cc1c(O)c2c(c(C)c1OC)COC2=O)C(=O)OC | 2.2 | 8 | 20 | 16.7 | 18 | inactive | 1.2 |  | 
COC(=O)[C@@H](CCCNC(=N)N[N+](=O)[O-])NC(=O)CC/C(C)=C/Cc1c(O)c2c(c(C)c1OC)COC2=O | 0.7 | 95.6 | 572 | 69 | 71 | inactive | 8.2 |  | 
COc1c(C)c2c(c(O)c1C/C=C(\C)CCC(=O)N[C@@H](CCCNC(=N)N[N+](=O)[O-])C(=O)O)C(=O)OC2 | 2.2 | 132 |  | 1190 | 283 | inactive |  | 59.12 | 
COc1c(C)c2c(c(O)c1C/C=C(\C)CCC(=O)N[C@@H](CC(=O)O)C(=O)O)C(=O)OC2 | 0.2 | 211 | 540 | 396 | 50 | inactive | 1.4 |  | 
COC(=O)[C@H](NC(=O)CC/C(C)=C/Cc1c(O)c2c(c(C)c1OC)COC2=O)[C@H](C)O | 7.3 | 9 | 115 | 14 | 69 | inactive | 8.3 |  | 
COc1c(C)c2c(c(O)c1C/C=C(\C)CCC(=O)N[C@@H](C(=O)O)[C@H](C)O)C(=O)OC2 | 1 | 122 | 229 | 21.4 | 118 | inactive | 11 |  | 
COC(=O)[C@H](CCCNC(=N)N[N+](=O)[O-])NC(=O)[C@@H]1CCCN1C(=O)[C@H](CCCCNC(=O)CN)NC(=O)[C@@H](NC(=O)CC/C(C)=C/Cc1c(O)c2c(c(C)c1OC)COC2=O)[C@@H](C)O (Mycophenolyl-TK(Gly)P[Arg(NO2)]-OMe) | 1.1 | 590 |  | 1030 | 628 |  |  | 53.4 | 
CC[C@H](C)[C@H](N)C(=O)NCCCC[C@H](NC(=O)[C@@H](NC(=O)CC/C(C)=C/Cc1c(O)c2c(c(C)c1OC)COC2=O)[C@@H](C)O)C(=O)N1CCC[C@H]1C(=O)N[C@@H](CCCNC(=N)N[N+](=O)[O-])C(=O)OC (Mycophenolyl-TK(Ile)P[Arg(NO2)]-OMe) | 1.3 | 357 | 809 | 924 | 461 |  | 0.9 |  | 
COC(=O)[C@H](CCCNC(=N)N[N+](=O)[O-])NC(=O)[C@@H]1CCCN1C(=O)[C@H](CCCCNC(=O)[C@@H](N)CC(C)C)NC(=O)[C@@H](NC(=O)CC/C(C)=C/Cc1c(O)c2c(c(C)c1OC)COC2=O)[C@@H](C)O (Mycophenolyl-TK(Leu)P[Arg(NO2)]-OMe) | 1.2 | 551 |  | 801 | 687 |  |  | 67.04 | 
COC(=O)[C@H](CCCNC(=N)N[N+](=O)[O-])NC(=O)[C@@H]1CCCN1C(=O)[C@H](CCCCNC(=O)CCN)NC(=O)[C@@H](NC(=O)CC/C(C)=C/Cc1c(O)c2c(c(C)c1OC)COC2=O)[C@@H](C)O (Mycophenolyl-TK(βAla)P[Arg(NO2)]-OMe) | 2.5 | 211 | 1020 | 941 | 526 | inactive | 1.1 |  | 
COC(=O)[C@@H](NC(=O)[C@H](CCCCNC(=O)[C@H](C)N)NC(=O)[C@@H]1CCCN1C(=O)[C@H](CCCNC(=N)N[N+](=O)[O-])NC(=O)CC/C(C)=C/Cc1c(O)c2c(c(C)c1OC)COC2=O)[C@@H](C)O (Mycophenolyl-[Arg(NO2)]PK(Ala)T-OMe) | 4.5 | 168 |  | 839 | 750 | inactive |  | 53.9 | 
COC(=O)[C@@H](NC(=O)[C@H](CCCCNC(=O)CN)NC(=O)[C@@H]1CCCN1C(=O)[C@H](CCCNC(=N)N[N+](=O)[O-])NC(=O)CC/C(C)=C/Cc1c(O)c2c(c(C)c1OC)COC2=O)[C@@H](C)O (Mycophenolyl-[Arg(NO2)]PK(Gly)T-OMe) | 1.5 | 566 | 1100 |  | 865 |  |  |  | 56.72
COC(=O)[C@@H](NC(=O)[C@H](CCCCNC(=O)[C@@H](N)C(C)C)NC(=O)[C@@H]1CCCN1C(=O)[C@H](CCCNC(=N)N[N+](=O)[O-])NC(=O)CC/C(C)=C/Cc1c(O)c2c(c(C)c1OC)COC2=O)[C@@H](C)O (Mycophenolyl-[Arg(NO2)]PK(Val)T-OMe) | 4.3 | 129 |  | 556 | 548 | inactive |  | 63.35 | 
COC(=O)[C@@H](NC(=O)[C@H](CCCCNC(=O)CCN)NC(=O)[C@@H]1CCCN1C(=O)[C@H](CCCNC(=N)N[N+](=O)[O-])NC(=O)CC/C(C)=C/Cc1c(O)c2c(c(C)c1OC)COC2=O)[C@@H](C)O (Mycophenolyl-[Arg(NO2)]PK(βAla)T-OMe) | 3.8 | 154 | 786 |  | 588 |  |  |  | 75.89
COc1c(C)c2c(c(O)c1C/C=C(\C)CCC(=O)O)C(=O)OC2 [MYCOPHENOLIC ACID] | 4.6 | 0.0301 | 60.6 | 0.3 | 0.14 |  | 228 |  | 
